The nature of assay [1]: Inhibition of postglutamyl-peptide-hydrolysis-like activity of rabbit 20s proteasome beta1 subunit using benzyloxycarbonyl Z-Leu-Leu-Glu-AMC as substrate after 1 hr by fluorescence assay. More on the design: species or system Oryctolagus cuniculus. In outline:
(§1)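 Purified rabbit 20S proteasome at 1 nM, with or without compound, incubated 1 h at 37 °C in 50 mM Tris-HCl pH 7.6 with fluorogenic AMC peptide: 20 µM […] (CT-L), Bz-Val-Gly-Arg-AMC (T-L) or Z-Leu-Leu-Glu-AMC (PGPH-L).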

The test system of a further assay is MDA-MB-468. The assay is described as follows: Cytotoxicity against human MDA-MB-468 cells assessed as decrease in cell survival after 120 hrs by MTT assay. The format is functional, cell-based. Put shortly: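 MDA-MB-468 cells (DMEM, 10% FBS, penicillin/streptomycin, 37 °C, 5% CO2) attached overnight, then exposed 120 h to varying inhibitor concentrations; medium replaced with complete medium containing 1 mg/ml MTT for 3 h at 37 °C, DMSO solubilisation, absorbance at 540 nm. IC50 from a four-parameter curve fit of % inhibition versus concentration.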

A short description of assay [2]: Inhibition of chymotrypsin-like activity of rabbit 20s proteasome beta5 subunit using Suc-Leu-Leu-Val-Tyr-AMC as substrate after 1 hr by fluorescence assay. Further details: species or system Oryctolagus cuniculus.
Assay [3] in a line: Inhibition of trypsin-like activity of rabbit 20s proteasome beta2 subunit using Bz-Val-Gly-Arg-AMC as substrate after 1 hr by fluorescence assay. Further details: species or system Oryctolagus cuniculus. Put shortly:
as §1

Assay [4] is filed under the species Oryctolagus cuniculus. The assay is described as follows: Inhibition of chymotrypsin-like activity of rabbit 20s proteasome beta5 subunit using Suc-Leu-Leu-Val-Tyr-AMC as substrate at 10 uM after 1 hr by fluorescence assay. Put shortly: as §1
The species named for assay [5] is Oryctolagus cuniculus. Nature of the assay: Reversible inhibition of chymotrypsin-like activity of rabbit 20s proteasome beta5 subunit at 2.5 uM after 18 hrs by dialysis method.
The species named for assay [6] is Oryctolagus cuniculus. Nature of the assay: Covalent binding affinity to rabbit 20s proteasome beta5 subunit assessed as modification of TTTLAFK peptide after 30 mins by LC-MS/MS analysis. In outline: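 Purified rabbit 20S proteasome (1 nM) incubated with inhibitor in 50 mM Tris-HCl pH 7.6 for 30 min at room temperature; acetonitrile added, then trypsin (enzyme:substrate 1:50) digestion for 4 h at 37 °C; peptides concentrated, C18 tip-extracted, then LC/MS-MS checking the N-terminal Thr-1 TTTLAFK peptide for modification versus vehicle (DMSO).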

The species named for assay [7] is Oryctolagus cuniculus. The assay is described as follows: Reversible inhibition of chymotrypsin-like activity of rabbit 20s proteasome beta5 subunit assessed as residual activity at 10 uM after 2 hrs by dialysis method relative to control.
The species named for assay [8] is Oryctolagus cuniculus. Nature of the assay: Reversible inhibition of chymotrypsin-like activity of rabbit 20s proteasome beta5 subunit assessed as residual activity at 10 uM after 20 mins by dialysis method relative to control.
Assay [9] has as its target T1, Proteasome Macropain subunit MB1 (Homo sapiens, UniProt P28074).
T1 sequence (P28074 whole entry): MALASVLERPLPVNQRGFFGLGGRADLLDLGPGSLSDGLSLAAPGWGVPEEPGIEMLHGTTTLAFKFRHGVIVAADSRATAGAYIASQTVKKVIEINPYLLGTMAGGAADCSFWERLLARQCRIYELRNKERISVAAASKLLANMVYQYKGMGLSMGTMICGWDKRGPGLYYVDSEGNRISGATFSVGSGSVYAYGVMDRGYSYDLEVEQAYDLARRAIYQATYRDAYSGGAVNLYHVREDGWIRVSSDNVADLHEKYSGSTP
The assay is described as follows: (§2) Inhibition of chymotrypsin-like activity of proteasome beta5 subunit in human MDA-MB-468 cells using Suc-Leu-Leu-Val-Tyr-AMC as substrate after 2 hrs by fluorescence assay. The format is cell-based.

The target in assay [10] is T2, Proteasome Macropain subunit MB1 (Homo sapiens) (UniProt P28074).
T2 sequence (whole entry): T1 sequence (P28074 whole entry)
Described as §2. The format is cell-based.

Active and inactive are the calls of the source. The rule behind the calls is not given here.

This is an account of results in ChEMBL document CHEMBL2346591, “Oxadiazole-isopropylamides as potent and noncovalent proteasome inhibitors” (J Med Chem, 2013).

Consider `CCCc1ccc(OCC(=O)N(Cc2nc(-c3cccnc3)no2)C(C)C)cc1`, for which the results for the IC50 in assay [1], in assay [2] and in assay [3] were above 100000 nM, 27 nM and above 100000 nM, respectively. Also, the outcome in the assay on MDA-MB-468 was Active.
`CC(C)N(Cc1nc(-c2ccccc2)no1)C(=O)CCc1ccc(C(F)(F)F)cc1` yielded an IC50 in assay [2] of 53500 nM.
In turn, `Cc1ccc(OCC(=O)N(Cc2nc(-c3ccccn3)no2)C(C)C)cc1` showed an IC50 in assay [2] of 3750 nM.
On the same count and under the same terms, in the case of `CC(C)N(Cc1nc(-c2ccccc2)no1)C(=O)COc1ccc(F)cc1` it was 10100 nM; in that of `CCN(Cc1nc(-c2ccc(C)cc2)no1)C(=O)COc1ccc(C)cc1`, 6040 nM.
For `Cc1ccc(OCC(=O)N(Cc2nc(-c3ccc(C)cc3)no2)C(C)(C)C)cc1`, the inhibition entry in the assay filed under Oryctolagus cuniculus [4] is “inactive”.
For `CC(C)N(Cc1nc(-c2ccc(C(F)(F)F)cc2)no1)C(=O)COc1ccccc1`, the IC50 in assay [2] worked out at 11200 nM.
On to `Cc1ccc(OCC(=O)N(Cc2nc(-c3ccc(C)cc3)no2)C2CC2)cc1`, for which the inhibition entry in the assay listed under Oryctolagus cuniculus [4] was “inactive”.
Same read-out and setting: to `Cc1ccc(OCC(=O)N(CCc2nc(-c3ccccc3)no2)C(C)C)cc1` belongs “inactive”; to `Cc1ccccc1OCC(=O)N(Cc1nc(-c2ccccc2)no1)C(C)C`, “inactive”.
In assay [2], `CCc1ccc(OCC(=O)N(Cc2nc(-c3cccnc3)no2)C(C)C)cc1` showed an IC50 of 99 nM.
With `CC(C)N(Cc1nc(-c2ccccc2)no1)C(=O)COc1ccc(C(=O)O)cc1`, the inhibition result in the assay listed under Oryctolagus cuniculus [4] is “inactive”.
The same measure, in the same setting: to `Cc1ccc(CNC(=O)N(Cc2nc(-c3ccccc3)no2)C(C)C)cc1` belongs “inactive”.
The compound `CC(C)N(Cc1nc(-c2cccnc2)no1)C(=O)COc1ccc(C2CCCCC2)cc1` registered an IC50 in [2] of 1360 nM.
On the same count and under the same terms, to `CC(C)N(Cc1nc(-c2cccnc2)no1)C(=O)COc1ccccc1` belongs 2710 nM; to `CC(C)N(Cc1nc(-c2ccc(C(F)(F)F)cc2)no1)C(=O)COc1ccc(C(F)(F)F)cc1`, 2530 nM.
Regarding `Cc1cccc(OCC(=O)N(Cc2nc(-c3ccccc3)no2)C(C)C)c1`, the inhibition result in the assay filed under Oryctolagus cuniculus [4] is “inactive”.
The same measure, in the same setting: in the case of `CC(C)N(Cc1nc(-c2ccccc2)no1)C(=O)COc1ccc(C(=O)OC(C)(C)C)cc1` it was “inactive”.
`CCCc1ccc(OCC(=O)N(Cc2nc(-c3ccc(C)cc3)no2)C(C)C)cc1` registered an IC50 in assay [2] of 273 nM.
`Cc1ccc(OCC(=O)N(Cc2nc(-c3ccccc3)no2)C(C)C)cc1` displayed an IC50 in [2] of 310 nM.
The same measure, in the same setting: in the case of `CCCCCc1ccc(OCC(=O)N(Cc2nc(-c3cccnc3)no2)C(C)C)cc1` it was 120 nM; in that of `Cc1ccc(-c2noc(CN(C(=O)COc3ccc(C(F)(F)F)cc3)C(C)C)n2)cc1`, 1080 nM.
Still for that read-out and setting: to `CCCc1ccc(OCC(=O)N(Cc2nc(-c3cnccn3)no2)C(C)C)cc1` belongs 105 nM; to `Cc1ccc(OCC(=O)N(Cc2nc(-c3ccncc3)no2)C(C)C)cc1`, 370 nM.
Compound `CC(C)N(Cc1nc(-c2cccnc2)no1)C(=O)COc1ccc(O)cc1` registered a half-inhibitory concentration (IC50) in assay [2] of 980 nM.
The compound `CC(C)N(Cc1nc(-c2ccc(Cl)cc2)no1)C(=O)COc1ccc(C(F)(F)F)cc1` registered an IC50 in assay [2] of 940 nM.
The same measure, in the same setting: to `CCCCCCc1ccc(OCC(=O)N(Cc2nc(-c3cccnc3)no2)C(C)C)cc1` belongs 430 nM; to `Cc1ccc(OCC(=O)N(Cc2nc(-c3cccnc3)no2)C(C)C)cc1`, 220 nM; to `CC(C)N(Cc1nc(-c2ccccc2)no1)C(=O)COc1ccc(C(F)(F)F)cc1`, 430 nM.
Same read-out and setting: in the case of `CC(C)N(Cc1nc(-c2ccccc2)no1)C(=O)COc1ccccc1` it was 6200 nM.
Still for that read-out and setting: to `CCCCc1ccc(OCC(=O)N(Cc2nc(-c3cccnc3)no2)C(C)C)cc1` belongs 39 nM.
With `CC(C)N(Cc1nc(-c2cccnc2)no1)C(=O)COc1ccc(Cl)cc1`, the midpoint of inhibition in assay [2], the IC50, lay at 140 nM.
On the same count and under the same terms, to `Cc1ccc(-c2noc(CN(C(=O)COc3ccc(Cl)cc3)C(C)C)n2)cc1` belongs 1120 nM.
Turning to `CC(C)N(Cc1nc(-c2ccccc2)no1)C(=O)COc1ccc(-c2ccccc2)cc1`, the inhibition result in the assay listed under Oryctolagus cuniculus [4] is “inactive”.
For the compound `CC(C)N(Cc1nc(-c2cccnc2)no1)C(=O)c1cc2ccccc2o1`, in assay [2], the IC50 worked out at 379 nM.
Still for that read-out and setting: in the case of `CCCCc1ccc(OCC(=O)N(Cc2nc(-c3cnccn3)no2)C(C)C)cc1` it was 107 nM; in that of `CC(C)N(Cc1nc(-c2cccnc2)no1)C(=O)COc1ccc(F)cc1`, 1930 nM; in that of `Cc1ccc(NCC(=O)N(Cc2nc(-c3ccccc3)no2)C(C)C)cc1`, 5670 nM.
`Cc1ccc(OCC(=O)N(C)Cc2nc(-c3ccc(C)cc3)no2)cc1`: the IC50 in assay [2] was 29900 nM.
In assay [2], `Cc1ccc(OCC(=O)N(Cc2nc(-c3ccc(C(F)(F)F)cc3)no2)C(C)C)cc1` returned an IC50 of 970 nM.
As for `CC(=O)N[C@@H](CSC(=O)[C@]1([C@@H](O)C(C)C)NC(=O)[C@H](C)[C@@H]1O)C(=O)O`, in the assay listed under Oryctolagus cuniculus [5], the inhibition entry is “inactive”. Further, the result in the assay listed under Oryctolagus cuniculus [6] was Active.
With `CC(C)N(Cc1nc(-c2ccc(C(F)(F)F)cc2)no1)C(=O)COc1ccc(Cl)cc1`, half-maximal inhibition in [2] (IC50) required 1410 nM.
In the case of `CC(C)Cc1ccc(OCC(=O)N(Cc2nc(-c3cccnc3)no2)C(C)C)cc1`, in [2], the midpoint of inhibition, the IC50, lay at 140 nM.
Regarding `CC(C)N(Cc1nc(-c2ccccc2)no1)C(=O)COc1ccc(Cl)cc1`, in [2], the IC50 is 510 nM.
On the same count and under the same terms, to `CCCc1ccc(OCC(=O)N(Cc2nc(-c3ncccn3)no2)C(C)C)cc1` belongs 1270 nM; to `Cc1ccc(OCC(=O)N(Cc2nc(-c3ccc(C)cc3)no2)CC(C)C)cc1`, 2370 nM; to `Cc1ccc(OCC(=O)N(Cc2nc(-c3ccc(Cl)cc3)no2)C(C)C)cc1`, 450 nM.
With `Cc1ccc(OCC(=O)NCc2nc(-c3ccc(C)cc3)no2)cc1`, in the assay filed under Oryctolagus cuniculus [4], the inhibition result was “inactive”.
As for `Cc1ccc(OCC(=O)N(Cc2nc(-c3ccc(C)cc3)no2)C(C)C)cc1`, the Activity in the assay listed under Oryctolagus cuniculus [7] was 100%; in the assay listed under Oryctolagus cuniculus [8], above 70%. Besides, the IC50 in assay [1] was above 100000 nM; in [9], 3500 nM; in [2], 600 nM; in assay [3] it was above 100000 nM. Besides, the inhibition entry in assay [10] is “Dose-dependent effect”. In addition, in the assay with MDA-MB-468, the result was Active. Further, the result in the assay listed under Oryctolagus cuniculus [6] was inactive.
As for `CC(C)N(Cc1nc(-c2ccccc2)no1)C(=O)COc1ccc2cc(Br)ccc2c1`, in the assay filed under Oryctolagus cuniculus [4], the inhibition result was “inactive”.
For `CC(C)N(Cc1nc(-c2ccccc2)no1)C(=O)COc1ccc(O)cc1`, half-maximal inhibition in assay [2] (IC50) required 10100 nM.
On the same count and under the same terms, to `CC(C)N(Cc1nc(-c2cccnc2)no1)C(=O)COc1ccc(C(C)(C)C)cc1` belongs 46500 nM.
Same read-out and setting: to `CCc1ccc(OCC(=O)N(Cc2nc(-c3ccccc3)no2)C(C)C)cc1` belongs 260 nM; to `CC(C)c1ccc(OCC(=O)N(Cc2nc(-c3cccnc3)no2)C(C)C)cc1`, 440 nM.
The same measure, in the same setting: to `CC(C)N(Cc1nc(-c2ccc(Cl)cc2)no1)C(=O)COc1ccc(Cl)cc1` belongs 1070 nM.
The compound `Cc1ccc(OCC(=O)N(Cc2nc(-c3ccccc3)no2)C(C)C)cn1` showed an IC50 in assay [2] of 4000 nM.
On the same count and under the same terms, in the case of `Cc1ccc(-c2noc(CN(C(=O)COc3ccccc3)C(C)C)n2)cc1` it was 8500 nM.
